# Screening data from PubChem BioAssay.
# MrgX1 agonist – agonists of human MrgX1 receptor | Q96LB2 | MrgX1-HEK293 cells, Fluo-4 calcium fluorescence, agonist mode; active compounds read high | B-score at 10 µM | 310,000 tested, 0.44% active | AID 588627;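 active = calcium response B-score plate-corrected fluorescence ratio at least 3 library SD, with starting fluorescence B-score inside 5 SD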
# Target sequence (Q96LB2 whole entry, looked up): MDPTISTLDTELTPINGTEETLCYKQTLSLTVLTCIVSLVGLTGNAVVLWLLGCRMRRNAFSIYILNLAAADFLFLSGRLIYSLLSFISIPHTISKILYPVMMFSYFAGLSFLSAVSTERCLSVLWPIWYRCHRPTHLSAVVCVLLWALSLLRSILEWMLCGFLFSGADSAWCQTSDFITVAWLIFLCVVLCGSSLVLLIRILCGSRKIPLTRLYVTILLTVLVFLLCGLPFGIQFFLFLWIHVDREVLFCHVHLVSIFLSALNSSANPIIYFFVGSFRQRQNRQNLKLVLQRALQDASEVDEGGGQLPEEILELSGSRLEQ
#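 Material: MrgX1-expressing HEK293 cells; input: 15,000 cells per well; doses: test compound given as first of three sequential additions; schedule: overnight plating before 1 h dye loading; technique: Fluo-4 NW calcium-flux fluorescence, kinetic read; evaluation: baseline-normalised fluorescence change ratio, B-scored; control set: plate-wise positive and negative controls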
# MrgX1 allo act – human MrgX1 positive allosteric modulation, primary screen | MrgX1-HEK293, Fluo-4 calcium flux, FDSS; active compounds read high | B-score at 10 µM | 310,000 tested, 0.63% active;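 active = plate-corrected calcium response at least 3 library SD above typical, normal starting fluorescence, not activating the receptor alone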;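 note: compound read alongside a low EC10 to EC30 dose of BAM8-22 agonist; peak minus trough fluorescence over baseline measured at the second addition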
# RGS4 act – RGS4 potentiation or activation. 310,000 tested, 0.92% active. B-score at 10 µM. AID 463111. HEK293 M3R/inducible RGS4, carbachol calcium flux Fluo4; active compounds read low;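 active = B-score of the integrated calcium signal more than 4 SD below the library mean, with starting fluorescence not abnormally high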;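 note: negative B-score means reduced calcium response which marks RGS4 activation or potentiation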
#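 Reagent: ECmax carbachol challenge; Test system: M3R-expressing HEK293 line, RGS4 induced by doxycycline; Schedule: overnight RGS4 induction, 30 min dye load 37 °C, 20 min compound RT; Detection: calcium dye Fluo4 fluorescence; Read-out: Agonist-evoked peak-minus-minimum fluorescence over baseline, integrated ratio, B score.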
# RGS4 inh – human RGS4 inhibition | P49798 | HEK293 M3R/RGS4 inducible, Fluo-4 calcium flux; active compounds read high; triggered by carbachol at its EC20 | B-score at 10 µM | 310,000 tested, 0.45% active | AID 463165;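 active = B-score, a plate-corrected calcium signal, over three deviations above library mean, with baseline fluorescence within five deviations of library mean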;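 note: RGS4 expression induced by doxycycline in cells with stable M3 receptor; B-score is computed from the integrated fluorescence ratio over baseline after carbachol; higher B-score means a larger calcium signal and so more RGS4 inhibition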
# Target sequence (P49798 whole entry, looked up): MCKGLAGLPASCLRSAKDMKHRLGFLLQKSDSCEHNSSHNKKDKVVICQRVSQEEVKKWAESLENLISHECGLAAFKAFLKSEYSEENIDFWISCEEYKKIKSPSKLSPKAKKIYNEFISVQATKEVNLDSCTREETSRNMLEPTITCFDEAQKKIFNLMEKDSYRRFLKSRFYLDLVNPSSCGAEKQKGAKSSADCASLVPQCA
# MrgX1 antag – antagonists of human MrgX1 receptor | Q96LB2 | MRGX1-HEK293 calcium flux, Fluo-4, BAM8-22 antagonism; active compounds read low | B-score at 10 µM | 310,000 tested, 1.3% active | AID 588676;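 active = calcium-response B-score plate-corrected more than 3 library SD below zero, starting fluorescence within 5 deviations, no agonist response on first addition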;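 note: peak minus trough fluorescence over baseline after final BAM8-22 challenge near maximal dose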
# RGS4 activ val – RGS4 activation, validation assay | shares compounds with RGS4 act | HEK293 M3R/RGS4 inducible, carbachol calcium flux Fluo4 | inhibition, % at 10 µM | 1,100 tested, 89% active | AID 602282;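 active = inhibition above 3 SD of the buffer control wells, cut at about 41% in these data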;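 note: signal is the integrated peak-minus-minimum Fluo4 fluorescence over baseline ratio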
# RGS4 act ctr – activity in cells without induced RGS4 expression. shares compounds with RGS4 act. HEK293 M3R non-induced RGS4, Fluo4 calcium flux; after carbachol challenge at its EC90. inhibition, % at 10 µM. 1,100 tested, 82% active;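 active = inhibition exceeding 3 SD of buffer-only control wells, cut at about 26% in these data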;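 note: percent drop in integrated peak-minus-baseline over baseline Fluo4 ratio after carbachol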
# * marks the source's active call; other numbers are inactive results; i = inactive; / = no result given. A selection: hits, their analogues and other compounds. The true share with any hit is near 3.5%.
SMILES,MrgX1 agonist,MrgX1 allo act,RGS4 act,RGS4 inh,MrgX1 antag,RGS4 activ val,RGS4 act ctr
Cc1cccc2cc3c(N)c(C(=O)Nc4ccc(N5CCOCC5)cc4)sc3nc12,i,i,-11*,i,-5.4*,92*,74*
O=C(CNC(=O)c1ccccc1)OC1CCCCC1,i,i,i,i,i,/,/
CC(=O)N1CCOc2ccc(S(=O)(=O)N3CCC(C(=O)Nc4ccc(C)cc4C)CC3)cc21,i,i,-8.6*,i,i,0,0
CC(C)(C)S(=O)(=O)c1ccsc1C(=O)O,i,i,-16*,i,i,0,0
O=C(Nc1sc2c(c1C(=O)O)CCC2)c1cccs1,i,i,i,i,i,/,/
Cc1cc2c(s1)Nc1ccccc1N=C2N1CCN(C)CC1,i,i,-9.5*,i,i,91*,85*
CC(=O)Nc1ccc(OCCCNC(=O)c2c(-c3ccccc3)noc2C)cc1,i,i,-8.6*,i,i,0,0
COc1ccccc1CN1CC(C(=O)NCCC2=CCCCC2)CCC1=O (stereo unspecified),i,i,i,i,i,/,/
CN(CCOc1ccc(Cl)c(Cl)c1)Cc1ccccc1,i,i,i,i,i,/,/
COc1ccc(-c2cc(-c3nnc(COC(=O)c4ccc(O)cc4)o3)c3ccccc3n2)cc1OC,i,i,-7.7*,i,i,62*,0
CC1CCCN(CC(=O)Nc2ccc(S(=O)(=O)N3CCCC3)cc2)C1 (stereo unspecified),i,i,-9.2*,i,i,85*,41*
COC(=O)C(C)n1cnc2c(nnn2-c2cccc(OC)c2)c1=O (stereo unspecified),i,i,i,i,i,/,/
Nc1nc(C(F)(F)F)c(Br)c(=O)n1N,i,i,i,i,i,/,/
O=C(COC(=O)c1cc(Cl)ccc1Cl)Nc1ccc2[nH]c(=O)[nH]c2c1,i,i,i,i,i,/,/
Cc1ccccc1Cc1c(C)nc2nc(SCC(=O)NCCCN3CCCCC3)nn2c1C,i,i,-9.6*,i,i,74*,43*
CCCc1nc2ccccc2c(C(=O)OCC(=O)N2CCc3ccccc32)c1CC,i,i,-8.6*,i,i,84*,84*
CC1CCCC(C)N1C(=O)Cn1nnc(-c2ccc([N+](=O)[O-])cc2)n1 (stereo unspecified),i,i,i,i,i,/,/
CC1(C)CC(=O)C2=C(C1)OC(N)=C(C#N)C2c1cn(-c2ccccc2)nc1-c1ccccc1 (stereo unspecified),i,i,-11*,i,i,0,0
COc1ccc(-c2cc(C(F)(F)F)c3c(N)c(C(=O)NCCSC)sc3n2)cc1,i,i,i,i,i,/,/
O=C(CN1C(=O)NC2(CCc3ccccc3C2)C1=O)Nc1ccc(F)cc1 (stereo unspecified),i,i,i,i,i,/,/
CC1(C(O)(C#CC[N+]2(C)CCCCC2)c2ccccc2)CCCC1 (stereo unspecified),i,i,-15*,i,i,92*,95*
CCC(C)c1ccc(OCC(=O)Nc2ccc3c(c2)C(=O)NC3=O)cc1 (stereo unspecified),i,i,i,i,i,/,/
O=C(NC1CC2CCCC(C1)N2Cc1ccccc1)C1CCCCC1 (stereo unspecified),i,i,-9.9*,i,i,60*,0
CCOC(=O)C1=C(CC)Nc2ccccc2N=C1NC(=O)c1oc2ccccc2c1C,i,i,-12*,i,i,84*,52*
Nc1nc(Nc2cccc(F)c2)nc(NCCO)c1[N+](=O)[O-],i,i,i,i,i,/,/
SMILES,MrgX1 agonist,MrgX1 allo act,RGS4 act,RGS4 inh,MrgX1 antag,RGS4 activ val,RGS4 act ctr
O=C(COc1ccccc1)NC1CCSC1=O (stereo unspecified),i,i,i,i,i,/,/
Cc1cc(Br)ccc1OCCCCN1CCC(C)CC1,i,i,-8.5*,i,i,89*,64*
O=C(CN1CCN(S(=O)(=O)c2ccc(Cl)s2)CC1)N1CCOCC1,i,i,i,i,i,/,/
CCOC(=O)N1CCc2c(sc3c2c(=O)n(Cc2ccccc2)c(=O)n3CC(=O)NCC2CCCO2)C1 (stereo unspecified),i,i,i,i,i,/,/
COc1ccc(OC)c(S(=O)(=O)N2CCCC(C(=O)NCc3ccncc3)C2)c1 (stereo unspecified),i,i,i,i,i,/,/
O=C(O)/C=C/c1cn(-c2ccccc2)nc1-c1cccc([N+](=O)[O-])c1,i,i,i,i,i,/,/
CCOC(=O)c1cc2cc(OCc3ccccc3)ccc2nc1C,i,i,-11*,i,i,78*,76*
CCOC(=O)C1CCN(c2c(C(=O)c3ccccc3)cnc3ccc(CC)cc23)CC1,i,i,-7.7*,i,i,90*,43*
N#CC1=C(N)OC2=C(C(=O)CC(c3ccccc3)C2)C1c1ccc2c(c1)OCO2 (stereo unspecified),i,i,-8.2*,i,i,92*,68*
CCN(C1CCCCC1)S(=O)(=O)c1ccc(S(=O)(=O)N2CCN(CCC#N)CC2)cc1,i,i,-9.1*,i,i,90*,65*
COc1ccc(Cl)cc1NC(=S)NCc1ccco1,i,i,i,i,i,/,/
Cc1ccccc1CN1CCN(S(=O)(=O)c2ccc(F)cc2)CC1,i,i,i,i,i,/,/
CCN(c1ccccc1)S(=O)(=O)c1ccc(OC)c(NC(=O)CCc2nc3ccccc3c(=O)[nH]2)c1,i,i,-7.9*,i,i,85*,56*
COc1ccc(S(=O)(=O)Nc2ccccc2)cc1,i,i,i,i,i,/,/
CC/C(CC(C)(C)c1ccccc1)=N\O,i,i,i,i,i,/,/
O=C(CN1CCCCCC1)NC(c1ccccc1)c1ccccc1,i,i,i,i,i,/,/
CCOc1cc(CN2CCCCC2)ccc1OC,i,i,i,i,i,/,/
Cc1nc(N2CCN(c3ccccn3)CC2)c2c(C)c(C(=O)Nc3ccccc3F)sc2n1,i,i,-7.8*,i,i,94*,59*
CCCn1c(N2CCN(C(=O)Nc3ccccc3)CC2)nc2ccccc21,i,i,i,i,i,/,/
O=C(CCl)Nc1c2c(nn1-c1ccccc1)CSC2,i,i,i,i,i,/,/
OC(CNCc1ccc(Cl)cc1)C(F)(F)F (stereo unspecified),i,i,i,i,i,/,/
